Consider 14 molecules from ChEMBL document CHEMBL2311458, “A facile synthesis, antibacterial activity of pulvinone and its derivatives” (2013).

Structures are written as SMILES. Converted amounts (≈) assume the structure as drawn. The source made the active and inactive calls. No cut-off for these calls is given here. Bounds are passed on as bounds.

What all share (type): functional
For assay [1], the system named is Staphylococcus aureus. Nature of the assay: Antibacterial activity against Staphylococcus aureus assessed as growth inhibition measured at 50 ug/ml after 24 hrs by broth microdilution method. (In general: Broth dilution looks for growth in wells or tubes with falling amounts of substance.)
In assay [2] the test system is Acinetobacter baumannii. Kind of assay: Antibacterial activity against Acinetobacter baumannii assessed as growth inhibition measured at 50 ug/ml after 24 hrs by broth microdilution method.
In assay [3] the test system is Pseudomonas aeruginosa. Kind of assay: Antibacterial activity against Pseudomonas aeruginosa assessed as growth inhibition measured at 50 ug/ml after 24 hrs by broth microdilution method.
For assay [4], the system named is Escherichia coli. Nature of the assay: Antibacterial activity against Escherichia coli assessed as growth inhibition measured at 50 ug/ml after 24 hrs by broth microdilution method.
Assay [5] deals with Escherichia coli. Kind of assay: Antibacterial activity against Escherichia coli assessed as growth inhibition measured after 24 hrs by broth microdilution method. The method, boiled down: (§1)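 Broth microdilution per NCCLS. Bacteria were grown in Luria broth to exponential phase. Compounds were dissolved in DMSO (stock 5120 μg/ml), diluted in test medium and tested at two-fold dilutions from 1 to 128 μg/ml. MIC50 is the lowest concentration reducing OD to half that of the untreated control.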

Assay [6] concerns Stenotrophomonas maltophilia. Kind of assay: Antibacterial activity against Stenotrophomonas maltophilia assessed as growth inhibition measured at 50 ug/ml after 24 hrs by broth microdilution method.
Assay [7] relates to Acinetobacter baumannii. Kind of assay: Antibacterial activity against Acinetobacter baumannii assessed as growth inhibition measured after 24 hrs by broth microdilution method. The method, boiled down:
as §1

Assay [8] relates to Stenotrophomonas maltophilia. Kind of assay: Antibacterial activity against Stenotrophomonas maltophilia assessed as growth inhibition measured after 24 hrs by broth microdilution method. The gist of the method: as §1
Assay [9] concerns Pseudomonas aeruginosa. Nature of the assay: Antibacterial activity against Pseudomonas aeruginosa assessed as growth inhibition measured after 24 hrs by broth microdilution method. The gist of the method:
as §1

Assay [10] relates to Staphylococcus aureus. Nature of the assay: Antibacterial activity against Staphylococcus aureus assessed as growth inhibition measured after 24 hrs by broth microdilution method. The method, boiled down: as §1

By inhibition is commonly meant the change of the read-out against control, counted positive when it falls. One may read the MIC50 as an inhibitory concentration at the 50% level, which refers to growth in some studies and to a panel of isolates in others. For the molecule `COC1=C(c2ccc(Cl)cc2)C(=O)OC1C(O)c1ccc(N2CCOCC2)c(F)c1` (centres undefined), the inhibition entry in assay [1] is “inactive”. In addition, the inhibition at 50 µg/mL in assay [2] amounted to 22.1%; in [3], 31.7%; in [4] it was 61.8%. For the same molecule, the MIC50 in [5] was 30.3 mg/L (≈ 69.7 µM).
In the case of `COC1=C(c2ccccc2)C(=O)O/C1=C\c1ccccc1`, the inhibition entry in assay [1] was “inactive”. Also, the inhibition at 50 µg/mL in [2] was determined as 18.2%; in assay [6], 19.7%; in assay [3] it was 45.4%; in assay [4] it was 60.2%. For the same molecule, the MIC50 in assay [5] was determined as 3.91 mg/L (≈ 14 µM).
For the molecule `O=C1O/C(=C\c2ccccc2)C(O)=C1c1ccccc1` [PULVINONE], the inhibition at 50 µg/mL in assay [1] was determined as 59.2%. The MIC50 is over 50 mg/L in assay [7], 12.8 mg/L (≈ 48.4 µM) in assay [8], over 50 mg/L in [9] and 1.38 mg/L (≈ 5.22 µM) in assay [5].
On to `O=C1O/C(=C\c2ccc(N3CCOCC3)c(F)c2)C(O)=C1c1ccc(F)cc1`, for which, in assay [1], the inhibition entry is “inactive”. For the same molecule, the inhibition at 50 µg/mL was 15.6% in [2], 27.8% in assay [6], 23.2% in assay [3] and 56.8% in assay [4]. Further, the MIC50 in [5] came to 15.6 mg/L (≈ 40.5 µM).
`COC1=C(c2ccc(Cl)cc2)C(=O)O/C1=C\c1ccc(N2CCOCC2)c(F)c1`: the inhibition entry in assay [1] is “inactive”. Further, the inhibition at 50 µg/mL in assay [3] amounted to 45.3%; in [4] it was 70.7%. Besides, the MIC50 in assay [5] was found to be 7.4 mg/L (≈ 17.8 µM).
For the molecule `COC1=C(c2ccc(Br)cc2)C(=O)OC1C(O)c1ccc(N2CCOCC2)c(F)c1` (centres undefined), the inhibition entry in assay [1] is “inactive”. Besides, the inhibition at 50 µg/mL in assay [2] was determined as 32.9%; in [3], 35.6%; in assay [4] it was 45.5%. Besides, the MIC50 in assay [8] is 11.8 mg/L (≈ 24.8 µM); in assay [5] it was 1.01 mg/L (≈ 2.11 µM).
With `COC1=C(c2ccc(F)cc2)C(=O)OC1C(O)c1ccc(N2CCOCC2)c(F)c1` (centres undefined), in assay [1], the inhibition result was “inactive”. In addition, the inhibition at 50 µg/mL in [2] is 22.8%; in [6] it was 31.9%; in assay [3], 35.2%; in assay [4] it was 42%. Besides, the MIC50 in assay [5] is over 50 mg/L.
On to `COC1=C(c2ccccc2)C(=O)OC1C(O)c1ccccc1` (centres undefined), for which the inhibition entry in assay [1] was “inactive”. The inhibition at 50 µg/mL in [2] turned out to be 25.9%; in assay [6] it was 18%; in assay [3] it was 53.2%; in [4] it was 61.7%. Besides, the MIC50 in assay [5] is 5.86 mg/L (≈ 19.8 µM).
In the case of `COC1=C(c2ccccc2)C(=O)OC1C(O)c1ccc(N2CCOCC2)c(F)c1` (centres undefined), the inhibition entry in [1] is “inactive”. The inhibition at 50 µg/mL came to 29.2% in [2], 17.1% in assay [6], 34.8% in [3] and 52.4% in assay [4]. Further, in assay [5], the MIC50 was determined as 36.5 mg/L (≈ 91.3 µM).
With `COC1=C(c2ccccc2)C(=O)O/C1=C\c1ccc(N2CCOCC2)c(F)c1`, the inhibition entry in assay [1] is “inactive”. Further, the inhibition at 50 µg/mL stood at 10% in assay [2], 17.6% in assay [3] and 45.4% in [4]. Also, in assay [5], the MIC50 is over 50 mg/L.
On to `C[C@H]1COc2c(N3CCN(C)CC3)c(F)cc3c(=O)c(C(=O)O)cn1c23.C[C@H]1COc2c(N3CCN(C)CC3)c(F)cc3c(=O)c(C(=O)O)cn1c23.O` [LEVOFLOXACIN], for which the MIC50 in assay [10], in [7], in [8], in assay [9] and in assay [5] was under 0.25 mg/L each time.
For the molecule `COC1=C(c2ccc(C)cc2)C(=O)OC1C(O)c1ccc(N2CCOCC2)c(F)c1` (centres undefined), in [1], the inhibition entry is “inactive”. Besides, the inhibition at 50 µg/mL is 4.9% in assay [2], 1.1% in [6], 31.8% in [3] and 58.3% in assay [4]. Moreover, in assay [5], the MIC50 is 3.67 mg/L (≈ 8.88 µM).
Regarding `COC1=C(c2cccc(F)c2)C(=O)OC1C(O)c1ccc(N2CCOCC2)c(F)c1` (centres undefined), in [1], the inhibition result was “inactive”. Besides, the inhibition at 50 µg/mL in assay [2] was found to be 30.9%; in assay [6] it was 41.5%; in [3], 38.2%; in assay [4] it was 72%. Moreover, in assay [5], the MIC50 is 4.09 mg/L (≈ 9.8 µM).
Take `COC1=C(c2ccc(F)cc2)C(=O)O/C1=C\c1ccc(N2CCOCC2)c(F)c1`: in [1], the inhibition entry is “inactive”. Also, the inhibition at 50 µg/mL was determined as 20.1% in assay [2], 59.4% in [6], 23.4% in [3] and 37.6% in assay [4]. Further, the MIC50 in assay [8] was 20.6 mg/L (≈ 51.7 µM); in assay [5], over 50 mg/L.
